Results published in ChEMBL document CHEMBL5058577, “EUbOPEN Chemogenomics Library 2 (Multiplex)” (2022).

Tested on: U2OS
Assay: Multiplex assay against U2OS
Format: toxicity, cell-based
Conditions: human
Procedure, shortened: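 On a CQ1 microscope at 37°C and 5% CO2, live cells were imaged after compound addition. They had been stained at seeding with Hoechst33342, BioTracker Green Microtubule Cytoskeleton Dye, MitoTracker Red and Annexin V Alexa Fluor 680. CellPathfinder machine-learning gating assigned cells to Hoechst high-intensity objects or normal cells, normal cells to healthy, pyknosed or fragmented nuclei, and pyknosed cells to mitotic or apoptotic. Tubulin, mitochondrial-mass and membrane-permeability phenotypes are per cents of healthy-nucleus cells.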

[1] = 12 h, 1 µM, compound concentration 1 uM, replicate 1
[2] = 12 h, 1 µM, compound concentration 1 uM, replicate 2
[3] = 12 h, 10 µM, compound concentration 10 uM, replicate 1
[4] = 12 h, 10 µM, compound concentration 10 uM, replicate 2
[5] = 24 h, 1 µM, compound concentration 1 uM, replicate 1
[6] = 24 h, 1 µM, compound concentration 1 uM, replicate 2
[7] = 24 h, 10 µM, compound concentration 10 uM, replicate 1
[8] = 24 h, 10 µM, compound concentration 10 uM, replicate 2
[9] = 48 h, 1 µM, compound concentration 1 uM, replicate 1
[10] = 48 h, 1 µM, compound concentration 1 uM, replicate 2
[11] = 48 h, 10 µM, compound concentration 10 uM, replicate 1
[12] = 48 h, 10 µM, compound concentration 10 uM, replicate 2

`CN[C@@H](C)C(=O)N[C@H](C(=O)N1CCC[C@H]1C(=O)Nc1snnc1-c1ccccc1)C1CCCCC1` [GDC-0152] was tested, and the “Population Apoptotic (%)” value [1] was 60%, the “Population Fragmented Nuclei (%)” value [1] was 25% and the “Population Healthy Nuclei (%)” value [1] was 61%. The “Population Hoechst High Intensity Objects (%)” value [1] was 5%, the “Population Membrane Permeable-Phenotype (%)” value [1] was 51% and the “Population Mitochondria Different-Phenotype (%)” value [1] was 24%. The “Population Mitotic Cells (%)” value [1] was 39%, the “Population Normal (%)” value [1] was 94% and the “Population Pyknosed Nuclei (%)” value [1] was 13%. For the same molecule, the “Population Tubulin-Different-Phenotype (%)” value [1] was 47%, the “Total Cell Count” value [1] was 176 and the “Population Apoptotic (%)” value [2] was 89%. For the same molecule, the “Population Fragmented Nuclei (%)” value [2] was 21%, the “Population Healthy Nuclei (%)” value [2] was 60% and the “Population Hoechst High Intensity Objects (%)” value [2] was 11%. The “Population Membrane Permeable-Phenotype (%)” value [2] was 50%, the “Population Mitochondria Different-Phenotype (%)” value [2] was 38% and the “Population Mitotic Cells (%)” value [2] was 10%. The “Population Normal (%)” value [2] was 88%, the “Population Pyknosed Nuclei (%)” value [2] was 17% and the “Population Tubulin-Different-Phenotype (%)” value [2] was 52%. The “Total Cell Count” value [2] was 121, the “Population Apoptotic (%)” value [3] was 72% and the “Population Fragmented Nuclei (%)” value [3] was 39%. For the same molecule, the “Population Healthy Nuclei (%)” value [3] was 44%, the “Population Hoechst High Intensity Objects (%)” value [3] was 4% and the “Population Membrane Permeable-Phenotype (%)” value [3] was 65%. The “Population Mitochondria Different-Phenotype (%)” value [3] was 61%, the “Population Mitotic Cells (%)” value [3] was 27% and the “Population Normal (%)” value [3] was 95%. For the same molecule, the “Population Pyknosed Nuclei (%)” value [3] was 16%, the “Population Tubulin-Different-Phenotype (%)” value [3] was 76% and the “Total Cell Count” value [3] was 208. The “Population Apoptotic (%)” value [4] was 70%, the “Population Fragmented Nuclei (%)” value [4] was 18% and the “Population Healthy Nuclei (%)” value [4] was 65%. For the same molecule, the “Population Hoechst High Intensity Objects (%)” value [4] was 5%, the “Population Membrane Permeable-Phenotype (%)” value [4] was 73% and the “Population Mitochondria Different-Phenotype (%)” value [4] was 70%. The “Population Mitotic Cells (%)” value [4] was 29%, the “Population Normal (%)” value [4] was 94% and the “Population Pyknosed Nuclei (%)” value [4] was 15%. The “Population Tubulin-Different-Phenotype (%)” value [4] was 91%, the “Total Cell Count” value [4] was 114 and the “Population Apoptotic (%)” value [5] was 72%. The “Population Fragmented Nuclei (%)” value [5] was 21%, the “Population Healthy Nuclei (%)” value [5] was 55% and the “Population Hoechst High Intensity Objects (%)” value [5] was 5%. For the same molecule, the “Population Membrane Permeable-Phenotype (%)” value [5] was 20%, the “Population Mitochondria Different-Phenotype (%)” value [5] was 18% and the “Population Mitotic Cells (%)” value [5] was 27%. For the same molecule, the “Population Normal (%)” value [5] was 94%, the “Population Pyknosed Nuclei (%)” value [5] was 23% and the “Population Tubulin-Different-Phenotype (%)” value [5] was 19%. The “Total Cell Count” value [5] was 196, the “Population Apoptotic (%)” value [6] was 85% and the “Population Fragmented Nuclei (%)” value [6] was 34%. The “Population Healthy Nuclei (%)” value [6] was 44%, the “Population Hoechst High Intensity Objects (%)” value [6] was 8% and the “Population Membrane Permeable-Phenotype (%)” value [6] was 25%. For the same molecule, the “Population Mitochondria Different-Phenotype (%)” value [6] was 28%, the “Population Mitotic Cells (%)” value [6] was 14% and the “Population Normal (%)” value [6] was 91%. The “Population Pyknosed Nuclei (%)” value [6] was 21%, the “Population Tubulin-Different-Phenotype (%)” value [6] was 27% and the “Total Cell Count” value [6] was 144. For the same molecule, the “Population Apoptotic (%)” value [7] was 68%, the “Population Fragmented Nuclei (%)” value [7] was 36% and the “Population Healthy Nuclei (%)” value [7] was 43%. For the same molecule, the “Population Hoechst High Intensity Objects (%)” value [7] was 3%, the “Population Membrane Permeable-Phenotype (%)” value [7] was 53% and the “Population Mitochondria Different-Phenotype (%)” value [7] was 59%. For the same molecule, the “Population Mitotic Cells (%)” value [7] was 31%, the “Population Normal (%)” value [7] was 96% and the “Population Pyknosed Nuclei (%)” value [7] was 20%. For the same molecule, the “Population Tubulin-Different-Phenotype (%)” value [7] was 59%, the “Total Cell Count” value [7] was 220 and the “Population Apoptotic (%)” value [8] was 92%. For the same molecule, the “Population Fragmented Nuclei (%)” value [8] was 20%, the “Population Healthy Nuclei (%)” value [8] was 40% and the “Population Hoechst High Intensity Objects (%)” value [8] was 10%. The “Population Membrane Permeable-Phenotype (%)” value [8] was 59%, the “Population Mitochondria Different-Phenotype (%)” value [8] was 65% and the “Population Mitotic Cells (%)” value [8] was 7%. For the same molecule, the “Population Normal (%)” value [8] was 89%, the “Population Pyknosed Nuclei (%)” value [8] was 38% and the “Population Tubulin-Different-Phenotype (%)” value [8] was 81%. For the same molecule, the “Total Cell Count” value [8] was 121, the “Population Apoptotic (%)” value [9] was 93% and the “Population Fragmented Nuclei (%)” value [9] was 35%. For the same molecule, the “Population Healthy Nuclei (%)” value [9] was 32%, the “Population Hoechst High Intensity Objects (%)” value [9] was 8% and the “Population Membrane Permeable-Phenotype (%)” value [9] was 16%. The “Population Mitochondria Different-Phenotype (%)” value [9] was 12%, the “Population Mitotic Cells (%)” value [9] was 6% and the “Population Normal (%)” value [9] was 91%. For the same molecule, the “Population Pyknosed Nuclei (%)” value [9] was 32%, the “Population Tubulin-Different-Phenotype (%)” value [9] was 9% and the “Total Cell Count” value [9] was 246. The “Population Apoptotic (%)” value [10] was 88%, the “Population Healthy Nuclei (%)” value [10] was 30% and the “Population Membrane Permeable-Phenotype (%)” value [10] was 38%. For the same molecule, the “Population Mitochondria Different-Phenotype (%)” value [10] was 17%, the “Population Mitotic Cells (%)” value [10] was 11% and the “Population Pyknosed Nuclei (%)” value [10] was 34%. For the same molecule, the “Population Tubulin-Different-Phenotype (%)” value [10] was 27%, the “Total Cell Count” value [10] was 170 and the “Population Apoptotic (%)” value [11] was 100%. The “Population Fragmented Nuclei (%)” value [11] was 47%, the “Population Healthy Nuclei (%)” value [11] was 22% and the “Population Hoechst High Intensity Objects (%)” value [11] was 11%. For the same molecule, the “Population Membrane Permeable-Phenotype (%)” value [11] was 39%, the “Population Mitochondria Different-Phenotype (%)” value [11] was 39% and the “Population Mitotic Cells (%)” value [11] was 0%. The “Population Normal (%)” value [11] was 88%, the “Population Pyknosed Nuclei (%)” value [11] was 29% and the “Population Tubulin-Different-Phenotype (%)” value [11] was 43%. For the same molecule, the “Total Cell Count” value [11] was 246, the “Population Apoptotic (%)” value [12] was 98% and the “Population Fragmented Nuclei (%)” value [12] was 45%. The “Population Healthy Nuclei (%)” value [12] was 8%, the “Population Hoechst High Intensity Objects (%)” value [12] was 14% and the “Population Membrane Permeable-Phenotype (%)” value [12] was 80%. The “Population Mitochondria Different-Phenotype (%)” value [12] was 50%, the “Population Mitotic Cells (%)” value [12] was 1% and the “Population Normal (%)” value [12] was 85%. The “Population Pyknosed Nuclei (%)” value [12] was 45%, the “Population Tubulin-Different-Phenotype (%)” value [12] was 80% and the “Total Cell Count” value [12] was 138.
